The species named for assay [1] is Mustela putorius furo. The assay is described as follows: Increase in contractile force (CF) of ferret papillary muscle; NR = not reached at 100 uM. It counts as functional. Conditions: Muscle tissue. A digest of the protocol: (§1)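 Isolated ferret papillary muscle in vitro. Value is the drug concentration (μM) giving a 20% rise in contractile force, the mean of at least two determinations, with ranges within ±10%. NR means that level was not reached at 100 μM. Responses were also tested with 1 μM propranolol and, for some compounds, 10 μM cimetidine.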

For assay [2], the system named is cAMP phosphodiesterase (Canis familiaris). Briefly: Inhibition of crude canine cardiac c-AMP phosphodiesterase at 100 uM. Conditions: Canis lupus familiaris.
A short description of assay [3]: Inhibition of crude canine cardiac c-AMP phosphodiesterase. Details: species or system Canis lupus familiaris. A digest of the protocol: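 Crude cAMP phosphodiesterase came from canine cardiac tissue homogenates. IC50 (μM) is the mean of at least three determinations, with ranges within ±10%. Where 50% inhibition was not reached at 100 μM, the percent inhibition at 100 μM drug was recorded instead.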

The species entered for assay [4] is Mustela putorius furo. The assay is described as follows: 20% increase in contractile force (CF) of ferret papillary muscle. It counts as functional, Muscle tissue. A digest of the protocol:
as §1

Structures are written as SMILES.

`CCc1[nH]c(O)nc1C(=O)NCCCn1ccnc1`: the C20 entry in assay [1] was “Not reached”. Also, the inhibition in assay [2] is 5%.
`CCc1[nH]c(O)nc1C(=O)c1ccc(-n2ccnc2)cc1`: the IC50 in assay [3] amounted to 2 µM. The same compound had a C20 in assay [4] of 0.05 µM.
The matching figures for `Cc1nc(O)c(C#N)c(NCCc2c[nH]cn2)n1`: 4 µM and 0.2 µM.
`CCc1[nH]c(O)nc1C(=O)NCCc1c[nH]cn1` displayed a C20 in assay [4] of 10 µM. In assay [2], this compound showed an inhibition of 25%.
Consider `CCc1[nH]c(O)nc1C(=O)c1ccc(-n2ccnc2C)cc1`, for which, in assay [4], the C20 is 0.7 µM.
As to `CC(=O)c1ccc(-n2ccnc2C)cc1`, the C20 in assay [4] was determined as 25 µM. In assay [2], this compound came in with an inhibition of 15%.
For the compound `COc1ccc(C(=O)N2CCN(c3ccc4c(c3)CCC(=O)N4)CC2)cc1OC` [VESNARINONE], in assay [3], inhibition was half-maximal at 32 µM (IC50). Further, in assay [4], the C20 is 2.3 µM.
In the case of `CCc1[nH]c(O)nc1C(=O)c1ccccc1`, in assay [3], inhibition was half-maximal at 54 µM (IC50). The compound further came in with a C20 in assay [4] of 2 µM.
In the same order, the values of `O=C1CCc2cc(-n3ccnc3)ccc2N1` are 71 µM and 1.6 µM.
Regarding `Cc1nc(=O)c(C#N)c(NCc2cccnc2)[nH]1` [PELRINONE], the IC50 in assay [3] is 4 µM. Further, the C20 in assay [4] was 0.2 µM.
With `CCc1[nH]c(O)nc1C(=O)OC`, in assay [1], the C20 entry is “Not reached”. In addition, in assay [2], the inhibition was determined as 10%.

As a reminder, the inhibition is the percentage by which the read-out fell short of the control. What is called IC50 is the midpoint of a concentration-inhibition curve.

For the origin of these results see ChEMBL document CHEMBL1124478, “Cardiotonic agents. 5. Fragments from the heterocycle-phenyl-imidazole pharmacophore” (J Med Chem, 1989).
